# SUMO HTRF inh: inhibitors of in vitro SUMOylation cascade, primary screen, biochemical, HTRF, uHTS | inhibition, % at 35 µM | hit rate 0.36% among 290,000 | SUMO-conjugating enzyme UBC9 (Homo sapiens), P63279 | HTRF SUMOylation assay, SAE1/SAE2 + UBC9; in the data active = inhibition above about 50%, passing the limit was not always enough
# Target sequence (P63279 whole entry, looked up): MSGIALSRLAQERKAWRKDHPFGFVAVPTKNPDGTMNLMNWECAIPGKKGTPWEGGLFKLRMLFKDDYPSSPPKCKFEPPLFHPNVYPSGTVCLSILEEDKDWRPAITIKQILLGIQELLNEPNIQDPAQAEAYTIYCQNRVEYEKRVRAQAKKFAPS
# ZTA DNA inh: ZTA (EBV) inhibition in EBNA-1 counter-screen; P03206; ZTA-DNA binding, fluorescence polarization; inhibition, % at 11 µM; hit rate 0.15% among 320,000; AID 2234; in the data active = inhibition above about 33%
# Target sequence (P03206 whole entry, looked up): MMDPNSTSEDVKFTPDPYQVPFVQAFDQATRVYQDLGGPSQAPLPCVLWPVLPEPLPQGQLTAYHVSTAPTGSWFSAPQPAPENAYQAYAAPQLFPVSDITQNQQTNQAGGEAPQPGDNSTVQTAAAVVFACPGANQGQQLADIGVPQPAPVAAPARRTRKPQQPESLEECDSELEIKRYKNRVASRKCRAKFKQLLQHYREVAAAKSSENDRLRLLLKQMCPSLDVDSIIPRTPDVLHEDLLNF
# HCV NS3 hel inh: inhibitors of HCV NS3 helicase, primary screen, biochemical, Cy5 molecular beacon fluorescence; inhibition, % at 10.9 µM; NS3 helicase DNA unwinding; Hepatitis C virus NS3 helicase; hit rate 0.56% among 290,000;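 active = inhibition above the mean of all tested compounds plus 3 SD, set per campaign, cut at about 35% in these data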
#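 System: Hepatitis C virus NS3 helicase domain fragment enzyme | Reagent: Annealed dual-labelled DNA beacon duplex, ATP-started | Compound dosing: 10.9 µM single point, 0.8% DMSO | Incubation: 1 h reaction at 25 °C, ATP-initiated | Technique: Cy5 fluorescence | Evaluation: Percent inhibition from t60/t0 fluorescence ratio | Benchmarks: Low DMSO, high thioflavine S at 110 µM | Replication: Singlicate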
# HCV core dimer: inhibitors of HCV core protein dimerization, primary screen, biochemical, TR-FRET, high-throughput; hit rate 0.33% among 300,000; AID 1899, 2009; TR-FRET GST/Flag-core106 dimerization, 1536-well; inhibition, % at 5 µM;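 active = inhibition above the mean of all tested compounds plus 3 SD, set per screening campaign, cut at about 45% in these data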
#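 test system = GST/Flag-tagged HCV core106 proteins | probe or stimulus = Eu donor and XL665 acceptor anti-tag antibodies | times = compound-protein-antibody incubation 4 h at 22.5 °C | signal = TR-FRET, excitation 340 nm, emission 617 and 671 nm | measure = percent inhibition of core106 dimerization signal | controls = wells lacking GST-core106 and wells with excess unlabelled core106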
# EBNA-1 inhibitor: EBNA-1 DNA-binding inhibitors, primary screen, biochemical, fluorescence polarization; inhibition, % at 14.8 µM; hit rate 0.34% among 300,000; in the data active = inhibition above about 28%
# NS3 hel confirm: HCV NS3 helicase inhibitors, retest, confirmation, biochemical, Cy5 molecular beacon fluorescence, triplicate. shares compounds with HCV NS3 hel inh. NS3 helicase DNA unwinding. inhibition, % at 10.9 µM. hit rate 31% among 1,600. AID 1943, 2009;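 active = inhibition above the mean of all tested compounds plus 3 SD, cutoff set per campaign, cut at about 36% in these data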
# DNA FID counter: compounds displacing fluorescent DNA intercalator, artefact control for HCV NS3 helicase inhibitor project, biochemical, FID fluorescence, triplicate. AID 1945, 2009. inhibition, % at 7.9 µM. shares compounds with HCV NS3 hel inh. DNA fluorescent intercalator displacement. hit rate 4% among 1,600; in the data active = inhibition above about 37%;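 note: higher means more displacement of ethidium bromide from the DNA hairpin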
# FID counter DR: compounds displacing fluorescent intercalator from DNA, dose response, counter-screen for HCV NS3 helicase inhibitor project, biochemical, fluorescence. shares compounds with HCV NS3 hel inh. fluorescent intercalator displacement from DNA. IC50, µM. 120 tested, under 10 active. AID 2172, 2009; call rule not given here
# A number is an active result; i = inactive; nt = not tested or not shown. Shown are actives, neighbours in structure and some others; about 1.4% of the full set was active somewhere.
SMILES,SUMO HTRF inh,ZTA DNA inh,HCV NS3 hel inh,HCV core dimer,EBNA-1 inhibitor,NS3 hel confirm,DNA FID counter,others
CCc1ccc(/C=C/C(=O)C2C(=O)c3ccccc3C2=O)cc1,i,i,38,i,i,i,i,
CCCc1nc2sc3ccccc3c(=O)c2c(=O)n1Cc1ccco1,i,nt,46,nt,nt,i,i,
CCOC(=O)c1sc(NC(=O)CSc2n[nH]c(-c3ccncc3)n2)c(C#N)c1C,i,i,i,i,i,nt,nt,
CCCc1cc(=O)oc2cc(C)c(CN3CCCC3)c(O)c12,i,i,39.9,53.3,i,41.5,i,
Oc1ccc(/C=N/N=C(c2ccccc2)c2ccccc2)c(O)c1O,i,i,52,i,i,i,i,
Cc1cccc(CSc2ccc(S(=O)(=O)N3CCCC3)cn2)c1,nt,i,nt,nt,nt,nt,nt,
S=c1nc[nH]c2c1cnn2Cc1ccccc1,i,nt,40.6,nt,nt,i,i,
Cc1ccc(NC(=O)CNCc2cccs2)cc1Br,i,i,i,i,i,nt,nt,
Cc1ccc(-c2nn(-c3ccccc3)cc2/C=C2\SC(=S)N(CC(=O)O)C2=O)cc1,i,i,47.0,i,i,60.8,45.9,
CC(=C\c1ccccc1)/C=C1/SC(=S)N(CCCC(=O)O)C1=O,i,nt,59.3,nt,nt,60.7,i,
O=C(O)CN1C(=O)/C(=C\C(Br)=C\c2ccccc2)SC1=S,i,i,38.0,i,i,71.9,i,
O=C1NN(c2ccccc2)C(=O)/C1=C\c1ccccc1OCC(=O)N1CCOCC1,i,i,49,i,i,i,i,
O=C(O)c1ccc(N/N=C/c2ccc(C(F)(F)F)cc2)cc1,i,i,37,i,i,56,i,
Cc1cc(=O)[nH]c2c1cnn2Cc1ccccc1,i,i,i,i,i,nt,nt,
C[C@H]1c2cccc(O)c2C(O)=C2C(=O)C3(O)C(O)=C(C(N)=O)C(=O)[C@@H](N(C)C)[C@@H]3[C@@H](O)[C@@H]21 (stereo partly drawn),nt,i,nt,i,i,nt,nt,
O=C(N/C(=C\c1ccccc1)C(=O)N1CCOCC1)c1ccccc1Cl,i,i,36,i,i,i,i,
CC1CCCN(C(=O)c2cccc(S(=O)(=O)Nc3cc(C(F)(F)F)ccc3Cl)c2)C1 (stereo not drawn),i,i,44,i,i,57,i,
Cc1onc(-c2ccccc2)c1C(=O)Nc1nc(-c2cc(F)ccc2F)cs1,i,i,i,i,i,nt,nt,
C=C1c2cccc(O)c2C(O)=C2C(=O)[C@]3(O)C(O)=C(C(N)=O)C(=O)[C@@H](N(C)C)[C@@H]3[C@@H](O)[C@H]12,93,i,85,i,i,55,i,FID counter DR=i
CCCCOc1ccccc1C(=O)NNC(=S)NC(=O)c1ccccc1[N+](=O)[O-],i,i,40.4,i,i,51.2,i,FID counter DR=i
COc1ccc2ccccc2c1C(=O)/C=C\c1ccoc1,i,i,55,i,i,i,i,
CC(=O)c1c(C)oc2ccc(NS(=O)(=O)c3ccc(C)cc3)cc12,i,i,i,i,i,nt,nt,
COc1cccc(NC(=O)CN2C(=O)NC3(CCc4ccccc43)C2=O)c1 (stereo not drawn),nt,i,nt,nt,nt,nt,nt,
COc1ccc2oc(=O)c(C(=O)NCc3ccccc3)cc2c1,i,i,i,i,i,nt,nt,
CCC(c1nnc(SCc2nc3ccccc3s2)n1Cc1ccccc1)N(C)C (stereo not drawn),i,i,i,i,i,nt,nt,
SMILES,SUMO HTRF inh,ZTA DNA inh,HCV NS3 hel inh,HCV core dimer,EBNA-1 inhibitor,NS3 hel confirm,DNA FID counter,others
Cc1onc(-c2ccccc2)c1C(=O)N/N=C/c1ccco1,i,i,40.0,i,i,i,i,
Cc1ccc(-n2nc3ccc(N)cc3n2)cc1,i,i,i,i,i,nt,nt,
Cc1ccc(-c2nnc(-c3cc(C)on3)o2)cc1,i,i,i,i,i,nt,nt,
CCO[C@@H]1OC(C(=O)NCc2nc3ccccc3[nH]2)=C[C@H](c2coc3ccccc3c2=O)[C@H]1CCCO,nt,i,nt,i,i,nt,nt,
O=S(=O)(Nc1nc2ccccc2nc1NCC1CCCO1)c1ccccc1 (stereo not drawn),i,i,i,i,i,nt,nt,
C=CCSC1=N/C(=C\C=C\c2ccco2)C(=O)S1,i,i,42,65,i,50,i,FID counter DR=i
O=C(O)C(c1ccccc1)N1C(=O)/C(=C\c2ccc(-c3ccccc3Cl)o2)SC1=S (stereo not drawn),i,i,59.1,i,i,83.4,57.4,
NC(=O)c1ccc(NC(=O)CSc2nnc(-c3cccnc3)n2Cc2ccco2)cc1,i,i,i,i,i,nt,nt,
O=C(Cn1c2ccccc2c(=O)c2ccccc21)Nc1ccccc1F,i,i,i,i,i,nt,nt,
Cc1cc2c(n1-c1ccc(C(=O)O)cc1)CCCCC2,i,nt,54,nt,nt,71,i,
CCn1c2ccccc2c2c3ncc4cccn4c3ccc21,i,i,43.7,i,i,i,49.6,
CCN(CC)S(=O)(=O)c1cccc(C(=O)N/N=C/c2ccc(O)c(O)c2O)c1,50.2,i,45.1,i,i,76.4,i,FID counter DR=i
Cc1ccc(NC(=O)CN2C(=O)N/C(=C/c3ccc(N4CCOCC4)cc3)C2=O)cc1,i,i,i,i,i,nt,nt,
CC1(C)CC(=O)C2=C(C1)N(c1ccc(F)cc1)C(=O)C2(NC(=O)c1ccccc1)C(F)(F)F (stereo not drawn),i,i,49,i,i,i,i,
Cc1onc(-c2ccccc2)c1C(=O)N/N=C/c1cccc(O)c1,i,i,i,i,i,nt,nt,
O=[N+]([O-])c1cccc(-n2cc3ccc([N+](=O)[O-])cc3n2)c1,nt,i,nt,nt,nt,nt,nt,
CCCCCCSc1ccc([C@H]2N[C@@](CC(C)C)(C(=O)OC)[C@H]3C(=O)N(C)C(=O)[C@@H]23)cc1OC,nt,i,nt,i,i,nt,nt,
O=C(c1ccc(C#CC2(O)CCCCC2)cc1)N1CCN(Cc2ccccc2)CC1,i,i,i,i,i,nt,nt,
COc1ccc(/C(C)=N/NC(=O)CNC(=O)/C=C\c2ccccc2)c(OC)c1,i,i,i,i,i,nt,nt,
CCc1ccc(N2NC(=O)/C(=C/C=C/c3ccco3)C2=O)cc1,i,i,50,i,i,46,i,
O=C(NC(Cc1ccccc1)C(=O)O)/C(=C\c1ccco1)NC(=O)c1ccccc1 (stereo not drawn),i,i,36.5,i,i,54.1,i,
O=C(CCC1CCN(Cc2ccc(Cl)cc2)CC1)NC1CC1,i,i,36,i,i,i,i,
CN(C)CC(=O)Nc1cc(C(F)(F)F)ccc1Cl,i,i,i,i,i,nt,nt,
CCCCCCCCCCCCN1C/C(=C\C(=O)OCC)c2ccccc2S1(=O)=O,i,i,80,i,i,i,i,
CC(=O)Nc1sc(N/N=C\c2ccc(O)cc2)nc1-c1cccs1,i,i,i,i,i,nt,nt,
CCOC(=O)c1ccc(N=Cc2c(O)c3ccccc3oc2=O)cc1,i,i,41,i,i,i,i,
CC(C)(C)c1ccc(C(=O)NC(=O)CSc2n[nH]c(N)n2)cc1,nt,i,nt,nt,nt,nt,nt,
